Data: ChEMBL document CHEMBL1140865, “Studies on anti-HIV quinolones: new insights on the C-6 position” (Bioorg Med Chem, 2009)
Values after ≈ are worked out from the molar mass of the structure shown.

Experiments:
[1] = tested on: Human immunodeficiency virus; experiment: Antiviral activity against HIV 3B in human MT4 cells assessed as inhibition of virus-induced cytopathogenicity by MTT assay; type: functional, organism-based; conditions: Human immunodeficiency virus 1, 3B
Outline: (§1)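 MT-4 cells resuspended at 6 × 10⁵ cells/mL, infected with HIV-1 IIIB or HIV-2 ROD at 100–300 CCID50, serial 5-fold compound dilutions. After 5 days, viability read by MTT reduction at 540 and 690 nm, median OD of three wells. EC50 = concentration giving 50% protection from viral cytopathic effect; mean ± SD of three separate experiments.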

[2] = tested on: Human immunodeficiency virus; experiment: Antiviral activity against HIV ROD in human MT4 cells assessed as inhibition of virus-induced cytopathogenicity by MTT assay; type: functional, organism-based; conditions: Human immunodeficiency virus 2, ROD; outline: as §1
[3] = Cytotoxicity against mock-infected human MT4 cells by MTT assay; type: cell-based
Outline: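 Mock-infected MT-4 cells (6 × 10⁵ cells/mL) exposed to serial 5-fold compound dilutions in parallel with infected cultures. After 5 days, viability measured by MTT formazan absorbance (540 and 690 nm; median OD of three wells). CC50 = concentration reducing OD540 of mock-infected control by 50%; mean ± SD of three separate experiments.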

[4] = Selectivity index, ratio of CC50 for human MT4 cells to EC50 for HIV 3B; type: toxicity, cell-based; conditions: read-out: Ratio CC50/EC50
[5] = Selectivity index, ratio of CC50 for human MT4 cells to EC50 for HIV ROD; type: toxicity, cell-based; conditions: read-out: Ratio CC50/EC50
[6] = tested on: Human immunodeficiency virus; experiment: Antiviral activity against HIV 3B in PHA-stimulated human PBMC assessed as inhibition of p24 antigen production by ELISA; type: functional, organism-based; conditions: Human immunodeficiency virus 1, 3B
Outline: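 PBMCs from healthy donors isolated by density centrifugation, PHA-stimulated 3 days, washed, plated at 2 × 10⁵ per 200 µL with serial compound dilutions and infected with HIV at 1000 CCID50 per mL. On day 4, supernatant partly replaced with fresh compound-containing medium. At day 7, p24 in supernatant measured by ELISA. EC50 = 50% inhibition of p24; mean ± SD, at least two experiments.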

[7] = Cytotoxicity against mock-infected human PBMC; type: cell-based
Outline: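 Mock-infected PHA-stimulated PBMCs cultured with serial compound dilutions. Viability determined by trypan blue exclusion. CC50 = concentration reducing viability by 50%; mean ± SD of at least two separate experiments.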

[8] = Selectivity index, ratio of IC50 for human PBMC to IC50 for HIV 3B

Row | EC50 [6] | SMILES | EC50 [1] | EC50 [2] | CC50 [3] | selectivity ratio [4] | selectivity ratio [5] | CC50 [7] | Ratio CC50/EC50 [8]
1 |  | Cn1cc(C(=O)O)c(=O)c2cc(O)c(N3CCN(c4nc5ccccc5s4)CC3)cc21 | > 0.02 µg/mL | > 0.02 µg/mL | 0.02 µg/mL (≈ 0.0458 µM) | < 1 | < 1 |  | 
2 | 0.26 µg/mL (≈ 0.604 µM) | Cn1cc(C(=O)O)c(=O)c2cc(O)c(N3CCN(c4ccc5ccccc5n4)CC3)cc21 | 0.08 µg/mL (≈ 0.186 µM) | 0.033 µg/mL (≈ 0.0767 µM) | 0.47 µg/mL (≈ 1.09 µM) | 6 | 14 | 1.91 µg/mL (≈ 4.44 µM) | 7
3 |  | Cc1ccnc2c1NC(=O)c1cccnc1N2C1CC1 [NEVIRAPINE] | 0.023 µg/mL (≈ 0.0864 µM) | > 4 µg/mL | > 4 µg/mL | > 176 |  |  | 
4 | 1.78 µg/mL (≈ 4.51 µM) | COc1cc2c(=O)c(C(=O)O)cn(C)c2cc1N1CCN(c2ccccn2)CC1 | 0.47 µg/mL (≈ 1.19 µM) | 0.4 µg/mL (≈ 1.01 µM) | 2.55 µg/mL (≈ 6.47 µM) | 5 | 6.5 | 8.46 µg/mL (≈ 21.4 µM) | 5
5 | 0.39 µg/mL (≈ 1.03 µM) | Cn1cc(C(=O)O)c(=O)c2cc(O)c(N3CCN(c4ccccn4)CC3)cc21 | 1.85 µg/mL (≈ 4.86 µM) | 1.31 µg/mL (≈ 3.44 µM) | > 125 µg/mL | > 68 | > 96 | ≥ 17.2 µg/mL | >=44
6 |  | Cn1cc(C(=O)O)c(=O)c2cc(C(F)(F)F)c(N3CCN(c4cccc(C(F)(F)F)c4)CC3)cc21 | > 1.65 µg/mL | > 1.65 µg/mL | 1.65 µg/mL (≈ 3.3 µM) | < 1 | < 1 |  | 
7 |  | Cn1cc(C(=O)O)c(=O)c2cc(N)c(N3CCN(c4ccccn4)CC3)cc21 | 0.058 µg/mL (≈ 0.153 µM) | 0.097 µg/mL (≈ 0.256 µM) |  | 15 | 10 |  | 
8 |  | Cn1cc(C(=O)O)c(=O)c2cc(O)c(N3CCN(c4cnccn4)CC3)cc21 | > 125 µg/mL | > 125 µg/mL | > 125 µg/mL | < 1 | < 1 |  | 
9 |  | COc1cc2c(=O)c(C(=O)O)cn(C)c2cc1N1CCN(c2nc3ccccc3s2)CC1 | > 0.05 µg/mL | > 0.05 µg/mL | 0.05 µg/mL (≈ 0.111 µM) | < 1 | < 1 |  | 
10 |  | Cc1cn([C@H]2C[C@H](N=[N+]=[N-])[C@@H](CO)O2)c(=O)[nH]c1=O [ZIDOVUDINE] | 0.0015 µg/mL (≈ 0.00561 µM) | 0.0008 µg/mL (≈ 0.00299 µM) | 2.01 µg/mL (≈ 7.52 µM) | 1340 | 2480 |  | 
11 |  | Cn1cc(C(=O)O)c(=O)c2cc(C(F)(F)F)c(N3CCN(c4ccccn4)CC3)cc21 | > 13.9 µg/mL | > 13.9 µg/mL | 13.9 µg/mL (≈ 32.2 µM) | < 1 | < 1 |  | 
12 | 0.4 µg/mL (≈ 0.894 µM) | Cn1cc(C(=O)O)c(=O)c2cc(O)c(N3CCN(c4cccc(C(F)(F)F)c4)CC3)cc21 | ≥ 1.13 µg/mL | ≥ 0.133 µg/mL | 1.13 µg/mL (≈ 2.53 µM) |  |  | 1.61 µg/mL (≈ 3.6 µM) | 4
13 |  | Cn1cc(C(=O)O)c(=O)c2cc(C(F)(F)F)c(N3CCN(c4nc5ccccc5s4)CC3)cc21 | > 0.54 µg/mL | > 0.54 µg/mL | 0.54 µg/mL (≈ 1.11 µM) | < 1 | < 1 |  | 
